Our source for the inhibition of growth, IC50 and inhibition values is ChEMBL document CHEMBL3877250, “Design, synthesis, and biological evaluation of (2E)-(2-oxo-1, 2-dihydro-3H-indol-3-ylidene)acetate derivatives as anti-proliferative agents through ROS-induced cell apoptosis” (Eur J Med Chem, 2016).

Data set [1] can be described thus: Cytotoxicity against human SW480 cells assessed as growth inhibition at 20 uM after 72 hrs by CCK-8 assay. The data set is classed as functional. Conditions: SW480, 72 h, read-out: GI. Put shortly: (§1)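 Cells kept in RPMI 1640 with 10% heat-inactivated fetal calf serum and 1% streptomycin/penicillin at 37 °C, 5% CO2. After compound exposure, CCK-8 was added and cells were incubated 4 h at 37 °C, then absorbance was read at 450 nm. Viability is relative to untreated cells (100%). IC50 comes from nonlinear regression, mean of three separate determinations. Single-concentration screen at 20 µM.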

The nature of data set [2]: Cytotoxicity against human SK-BR-3 cells assessed as growth inhibition at 20 uM after 72 hrs by CCK-8 assay. The class given is functional. Conditions: SK-BR-3, 72 h, read-out: GI. Put shortly:
as §1

A short description of data set [3]: Cytotoxicity against human HL60 cells assessed as growth inhibition at 20 uM after 72 hrs by CCK-8 assay. The class given is functional. Conditions: HL-60, 72 h, read-out: GI. Put shortly:
as §1

Data set [4] can be described thus: Cytotoxicity against human MDA-MB-231 cells assessed as growth inhibition at 20 uM after 72 hrs by CCK-8 assay. The data set is classed as functional. Conditions: MDA-MB-231, 72 h, read-out: GI. In a few lines: as §1
Data set [5] in a line: Cytotoxicity against human HL60 cells after 72 hrs by CCK-8 assay. Conditions: HL-60, 72 h. The data set is classed as functional, cell-based. Put shortly: as §1
Data set [6] in a line: Antitumor activity against human HepG2 cells assessed as growth inhibition at 20 uM after 72 hrs by CCK-8 assay. The class given is functional. Conditions: HepG2, 72 h, read-out: GI. Put shortly: as §1
Data set [7] in a line: Cytotoxicity against human L02 cells assessed as growth inhibition at 20 uM after 72 hrs by CCK-8 assay. The data set is classed as toxicity, cell-based. Conditions: read-out: GI. Put shortly: as §1
A short description of data set [8]: Cytotoxicity against human Saos2 cells assessed as growth inhibition at 20 uM after 72 hrs by CCK-8 assay. Conditions: SAOS-2, 72 h, read-out: GI. The data set is classed as functional. In a few lines: as §1
Data set [9] is described as follows: Cytotoxicity against human HCT116 cells assessed as growth inhibition at 20 uM after 72 hrs by CCK-8 assay. The class given is functional. To be noted: HCT-116, 72 h, read-out: GI. In a few lines:
as §1

The nature of data set [10]: Cytotoxicity against human L02 cells after 72 hrs by CCK-8 assay. The data set is classed as toxicity, cell-based. Put shortly: as §1
Data set [11] can be described thus: Cytotoxicity against human OVCAR3 cells assessed as growth inhibition at 20 uM after 72 hrs by CCK-8 assay. The data set is classed as functional. To be noted: OVCAR-3, 72 h, read-out: GI. Put shortly: as §1

Each structure is given as a SMILES string.

Consider `Cc1ccc2c(c1)/C(=C\C(=O)OC(C)(C)C)C(=O)N2`, for which the inhibition of growth at 20 µM worked out at 79% in data set [1]; 88% in data set [2]; 94.6% in data set [3]; 87.8% in data set [4]; 90.3% in [6]; 83.7% in data set [8]. Moreover, the inhibition of growth at 20 µM in data set [9] is 89.4%; in data set [11] it was 59.5%. The IC50 in data set [5] came out at 5 µM. In data set [7], the inhibition at 72 h, 20 µM stood at 63.9%. In data set [10], the IC50 at 72 h worked out at 2.68 µM.

Consider `CC(C)(C)OC(=O)/C=C1/C(=O)Nc2ccc([N+](=O)[O-])cc21`, for which the inhibition of growth at 20 µM in data set [1] was determined as 77.9%; in data set [2] it was 87.9%; in data set [3], 86.6%; in data set [4] it was 86.9%; in data set [6] it was 88.2%; in [8], 82.8%. Further, the inhibition of growth at 20 µM in [9] turned out to be 88.1%; in [11], 55.6%. Further, the IC50 in data set [5] stood at 9.86 µM. The inhibition at 72 h, 20 µM in [7] is 62%. This compound also returned an IC50 at 72 h in data set [10] of 3.82 µM.

For the compound `CN1C(=O)/C(=C/C(=O)Oc2ccc(Cl)cc2)c2ccccc21`, half-maximal inhibition in data set [5] (IC50) was put at 12.2 µM.

In the case of `COc1ccc(OC(=O)/C=C2/C(=O)N(C)c3ccccc32)cc1`, in [5], the IC50 stood at 10.6 µM. In addition, in data set [10], half-maximal inhibition (IC50 at 72 h) was put at 23.5 µM.

For the compound `COC(=O)CC1C(=O)Nc2ccccc21` (stereo not given), in [5], the IC50 was determined as 114 µM. Besides, the IC50 at 72 h in data set [10] is greater than 100 µM.

As for `CCCCc1ccc2c(c1)/C(=C\C(=O)OC(C)(C)C)C(=O)N2`, the inhibition of growth at 20 µM in data set [1] stood at 78.3%; in [2], 87.8%; in data set [3] it was 94.7%; in data set [4], 87.7%; in data set [6] it was 90.3%; in data set [8] it was 84.2%. In addition, the inhibition of growth at 20 µM is 89% in [9] and 60.2% in [11]. The IC50 in data set [5] worked out at 6.19 µM. Moreover, the inhibition at 72 h, 20 µM in [7] was 63.7%. Moreover, in data set [10], the concentration for half-maximal inhibition (IC50) at 72 h amounted to 4.4 µM.

`COc1cccc2c1NC(=O)/C2=C/C(=O)OC(C)(C)C`: the inhibition of growth at 20 µM turned out to be 77.8% in [1]; 87.7% in [2]; 84.2% in [3]; 86.7% in data set [4]; 87.3% in data set [6]; 81.1% in data set [8]. In addition, the results for the inhibition of growth at 20 µM in [9] and in data set [11] were 87.6% and 57.1%, respectively. Also, in data set [5], half-maximal inhibition (IC50) was put at 9.68 µM. Moreover, the inhibition at 72 h, 20 µM in data set [7] is 61.6%.

Consider `COC(=O)/C=C1/C(=O)Nc2ccccc21`, for which the inhibition of growth at 20 µM came out at 78.1% in data set [1]; 86.7% in data set [2]; 81.5% in data set [3]; 86.8% in [4]; 88% in data set [6]; 78.6% in data set [8]. Also, the inhibition of growth at 20 µM was found to be 87% in data set [9] and 54.4% in data set [11]. The compound also gave an IC50 in data set [5] of 4.18 µM. The inhibition at 72 h, 20 µM in data set [7] came out at 61.5%. Further, it took 7.05 µM to reach half-maximal inhibition in [10] (IC50 at 72 h).

As to `CNC(=O)/C=C1/C(=O)N(C)c2ccccc21`, inhibition in data set [5] was half-maximal at 10.7 µM (IC50). The same compound yielded an IC50 at 72 h in data set [10] of 19.1 µM.

For the compound `CC(C)(C)OC(=O)/C=C1/C(=O)Nc2c(Cl)cccc21`, the inhibition of growth at 20 µM in [1] was 78%; in [2], 88.2%; in [3] it was 93.7%; in [4] it was 87.4%; in data set [6], 88.1%; in data set [8], 82.4%. Also, the inhibition of growth at 20 µM in data set [9] is 89.5%; in data set [11] it was 59.3%. In data set [5], this compound had an IC50 of 6.12 µM. Besides, the inhibition at 72 h, 20 µM in data set [7] was found to be 64%. Inhibition in [10] was half-maximal at 4.8 µM (IC50 at 72 h).

With `CC(C)(C)OC(=O)CC1C(=O)Nc2ccccc21` (stereo not given), the inhibition of growth at 20 µM amounted to 8.8% in data set [1]; 22.6% in data set [2]; 0.5% in data set [3]; 3.7% in data set [4]; 1.2% in data set [6]; 1.5% in data set [8]. For the same compound, the inhibition of growth at 20 µM in data set [9] stood at 1.7%; in data set [11], 6.4%. The compound further gave an IC50 in data set [5] greater than 100 µM. The inhibition at 72 h, 20 µM in [7] was 0.1%. Besides, in data set [10], the IC50 at 72 h was greater than 100 µM.

For `CC(C)(C)OC(=O)/C=C1/C(=O)N(Cc2ccccc2)c2ccccc21`, the inhibition of growth at 20 µM in data set [1] is 78.4%; in [2], 88%; in data set [3] it was 91.7%; in [4], 87.1%; in [6], 88%; in data set [8] it was 82.1%. For the same compound, the figures for the inhibition of growth at 20 µM in [9] and in [11] were 87.9% and 58.9%, respectively. The compound also yielded an IC50 in [5] of 13.8 µM. In addition, the inhibition at 72 h, 20 µM in data set [7] turned out to be 62%. The compound also came in with an IC50 at 72 h in data set [10] of 5.03 µM.

On to `CCOC(=O)/C=C1/C(=O)Nc2ccccc21`, for which the inhibition of growth at 20 µM was determined as 78.3% in [1]; 85.5% in data set [2]; 77.7% in data set [3]; 86.9% in data set [4]; 90.2% in data set [6]; 81.4% in data set [8]. Further, the inhibition of growth at 20 µM in data set [9] amounted to 89.3%; in [11], 57.3%. In data set [5], half-maximal inhibition (IC50) was put at 4.83 µM. For the same compound, in data set [7], the inhibition at 72 h, 20 µM worked out at 63.9%. The compound also came in with an IC50 at 72 h in data set [10] of 4.23 µM.

Take `CC(=O)O[C@H]1C(=O)[C@@]2(C)[C@H]([C@H](OC(=O)c3ccccc3)[C@]3(O)C[C@H](OC(=O)[C@H](O)[C@@H](NC(=O)c4ccccc4)c4ccccc4)C(C)=C1C3(C)C)[C@]1(OC(C)=O)CO[C@@H]1C[C@@H]2O` [PACLITAXEL]: the inhibition of growth at 20 µM in data set [1] amounted to 76.4%; in data set [2], 72.1%; in data set [3], 71%; in [4] it was 85.1%; in data set [6] it was 89.4%; in [8], 77.4%. Moreover, the figures for the inhibition of growth at 20 µM in [9] and in [11] were 88.9% and 58.5%, respectively. For the same compound, in [7], the inhibition at 72 h, 20 µM came to 61.5%.

With `CN1C(=O)/C(=C/C(=O)Oc2ccccc2)c2ccccc21`, in data set [5], the IC50 came to 10.2 µM. In data set [10], this compound returned an IC50 at 72 h of 22.7 µM.

Consider `CN1C(=O)C(CC(=O)OC(C)(C)C)c2ccccc21` (stereo not given), for which the IC50 in data set [5] is 93.1 µM. Besides, the IC50 at 72 h in data set [10] was greater than 100 µM.

`CN1C(=O)/C(=C/C(=O)Oc2ccc3ccccc3c2)c2ccccc21` displayed an IC50 in data set [5] of 23.8 µM. In [10], this compound came in with an IC50 at 72 h of 46.6 µM.

The compound `CCOC(=O)/C=C1\C(=O)Nc2ccccc21` showed an IC50 in data set [5] greater than 100 µM.

In data set [5], `CN1C(=O)/C(=C/C(=O)O)c2ccccc21` yielded an IC50 of 83.7 µM. In other words, the double-digit micromolar range.

Regarding `CCN(CC)CCNC(=O)c1c(C)[nH]c(/C=C2\C(=O)Nc3ccc(F)cc32)c1C` [SUNITINIB], in [5], the IC50 came out at 4.95 µM. Moreover, the IC50 at 72 h in [10] is 4.62 µM.

As to `CC(C)(C)OC(=O)CC1C(=O)Nc2ccc(Cl)cc21` (stereo not given), inhibition in data set [5] was half-maximal at 81.1 µM (IC50).
